One data set deals with pERK. Put plainly: pERK assay by ICW. The format is cell-based. The settings on record: 24 h treatment, no virus.
The test system of data set [1] is JCPyV. Put plainly: NCC drug screen, In-Cell Western. The format is cell-based, JC polyomavirus. As to conditions: inhibitor 10 μM, SVGA cells, MOI = 0.5 FFU/cell, 72 h, VP1 ICW.
Data set [2] relates to JCPyV. In words: JCPyV infection by FFU infectivity assay. The format is cell-based, JC polyomavirus. As to conditions: 48 h, vs DMSO control.
Data set [3] relates to JCPyV. In words: JCPyV infection by ICW assay. The format is cell-based, JC polyomavirus. The settings on record: for % JCPyV infection (ICW, TAg): MOI = 1 FFU/cell, 48 h, vs DMSO control (Fig. 2); for JCPyV infection (ICW validation of screen hits): cell type not stated, data not shown.
Data set [4] has as its system SV40. In words: SV40 infection by FFU infectivity assay. The data set is classed as cell-based, simian virus 40. The settings on record: Vero cells, MOI = 1 FFU/cell, 48 h.
Data set [5] deals with reovirus. As to conditions: ref Mainou, Zamora et al. 2013; cited from earlier work.
In data set [6] the test system is SARS-CoV-2. The format is cell-based. The settings on record: Vero cells, TCID50 = 0.025/cell, 24 h.
The test system of a further data set is RPTEC. In words: MTS cell viability assay, RPTEC. The data set is classed as cell-based, human. The settings on record: RPTEC 48 h, vs DMSO control. (In general: Formazan colour is commonly taken as a measure of viable cells.)
The next data set deals with SVGA cells. Put plainly: MTS cell viability assay, SVGA cells. The data set is classed as cell-based, human.
The next data set relates to Vero cells. Put plainly: MTS cell viability assay, Vero cells. As to conditions: vs DMSO control. The data set is classed as cell-based, African green monkey.
Data set [7] concerns SARS-CoV-2. As to conditions: ref Yuan, Dong et al. 2022; cited from earlier work.
The next data set relates to HEK-2C cells. Put plainly: MTS cell viability assay, HEK-2C cells. The data set is classed as cell-based.
Another data set concerns HeLa cells. In words: MTS cell viability assay, HeLa cells. The data set is classed as cell-based. The settings on record: HeLa 24 h, vs DMSO control.
Data set [8] concerns JCPyV. Put plainly: JCPyV-647 attachment by flow cytometry. The format is cell-based, JC polyomavirus. As to conditions: HEK-2C cells pre-treated 1 h, virus on ice 1 h, vs DMSO.
For data set [9] the following is noted: ref Kang, Hong et al. 2017; cited from earlier work.
For another data set, the system named is BKPyV. In words: BKPyV infection by FFU infectivity assay. The settings on record: Vero cells, MOI = 4 FFU/cell, 72 h. The data set is classed as cell-based, BK polyomavirus. An outline of the steps: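 Vero E6 cells at 70% confluence were pre-treated 1 h at 37°C with test compound in 10% DMEM (triplicate wells). Infection ran 2 h at 37°C without compound, then cells were refed with compound-containing DMEM for 72 h. Cells were PFA-fixed and stained for VP1 (1:40) with DAPI. % infection was VP1+ cells over DAPI+ cells per 20X field, 5 fields/well.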

Data set [10] concerns JCPyV. In words: JCPyV infectious clone transfection, VP1+ nuclei by FFU assay. The settings on record: SVGA cells, TFP 15 μM, day 3 or day 7. The data set is classed as cell-based, JC polyomavirus. In a few lines: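 SVGA cells at 50% confluence were pre-treated 1 h at 37°C with test compound or DMSO. They were transfected with 2 μg/well linearized JC pUC19 (pUC19 control) using Fugene 6 (1.5 μl:1 μg DNA) with compound present. Medium was replaced with 10% MEM after 6 h. Cells were fixed and stained for VP1 (1:40). % VP1+ nuclei was VP1+ over DAPI+ cells at 10X, 5 fields/well.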

Data set [11] concerns reovirus. Put plainly: Reovirus infection by FFU infectivity assay. The data set is classed as cell-based. As to conditions: HeLa cells, MOI = 300 FFU/cell, 24 h. In a few lines:
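HeLa cells at 70% confluence were pre-treated 1 h at 37°C with test compound in 10% DMEM (triplicate wells). Infection ran 1 h at RT without compound, then cells were refed with compound-containing DMEM for 24 h at 37°C. Cells were PFA-fixed and stained with reovirus antisera (1:500), anti-rabbit secondary and DAPI. % infection was positive over DAPI+ cells per 10X field, 5 fields/well.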

Data set [12] deals with SV40. The settings on record: ref Dobson, Mankouri and Whitehouse 2020; cited from earlier work.
A further data set relates to MCPyV. The settings on record: ref Dobson, Mankouri and Whitehouse 2020; cited from earlier work.
Setting [13] is: HEK-2C cells, MOI = 0.5 FFU/cell.
Setting [14] is: primary RPTECs, MOI = 2 FFU/cell.
Where [15] appears, read: SVGA 48 h, MTS, vs DMSO control.
The mark [16] stands for this setting: HEK-2C 48 h, MTS, vs DMSO control.

For the molecule `COC(=O)C1=C(C)NC(C)=C(C(=O)OC)C1c1ccccc1[N+](=O)[O-]` [Nifedipine], the “% pERK expression (ICW)” value in the data set on pERK (HEK-2C cells) and with pERK (SVGA cells) was “significant reduction in pERK levels” throughout. Moreover, the “JCPyV infection in NCC drug screen (hit by normalized z-score)” value with JCPyV [1] was “hits”. Moreover, the “% JCPyV infection (FFU, TAg)” value in the data set on JCPyV [2] (setting [13]) is given as “significantly reduced JCPyV infection”; with JCPyV [2] (SVGA cells, MOI = 1 FFU/cell), “did not reduce JCPyV infection”; in the data set on JCPyV [2] (setting [14]) it was “significantly reduced JCPyV infection”. Further, in the data set on JCPyV [3] (HEK-2C cells), the “% JCPyV infection (ICW, TAg)” value is on record as “significant reduction”. Besides, the “% SV40 infection (FFU, VP1)” value in the data set on SV40 [4] is on record as “did not reduce SV40 infection”.

Consider `COCCOC(=O)C1=C(C)NC(C)=C(C(=O)OC(C)C)C1c1cccc([N+](=O)[O-])c1` (stereo not drawn) [Nimodipine], for which the “JCPyV infection in NCC drug screen (hit by normalized z-score)” value in the data set with JCPyV [1] is on record as “hits”. The “% JCPyV infection (FFU, TAg)” value in the data set with JCPyV [2] (SVGA cells, MOI = 1 FFU/cell) is on record as “did not significantly reduce JCPyV infection”. The “% JCPyV infection (ICW, TAg)” value in the data set with JCPyV [3] (HEK-2C cells) and in the data set on JCPyV [3] (SVGA cells) was “modestly reduced” each time.

Consider `CN1CCN(CCCN2c3ccccc3Sc3ccc(C(F)(F)F)cc32)CC1` [TFP, trifluoperazine], for which the reovirus infection result in the data set with reovirus [5] was “not impacted”. Also, the “% SARS-CoV-2 infection (FFU, NP)” value in the data set on SARS-CoV-2 [6] is given as “dramatically impaired SARS-CoV-2 infection”. The results for the “Concentration with % Viability ≥ 90%” value with RPTEC and in the data set with SVGA cells (setting [15]) were 7.5 µM and 20 µM, respectively. In addition, the “Concentration with % Viability ≥ 95%” value in the data set with RPTEC amounted to 5 µM. The “Concentration with % Viability < 80%” value in the data set on SVGA cells (setting [15]) is 30 µM; in the data set on Vero cells (Vero 72 h), 30 µM; in the data set on HEK-2C cells (setting [16]), 30 µM; in the data set on HeLa cells, 15 µM. The “Concentration with % Viability ≥ 100%” value turned out to be 15 µM with SVGA cells (SVGA 7 days, MTS, vs DMSO control); 10 µM with Vero cells (Vero 24 h); 20 µM in the data set on Vero cells (Vero 48 h); 15 µM in the data set on Vero cells (Vero 72 h); 7.5 µM with HEK-2C cells (setting [16]); 7.5 µM with HeLa cells. In addition, the SARS-CoV-2 infection entry with SARS-CoV-2 [7] is on record as “inhibited”. The “JCPyV infection in NCC drug screen (hit by normalized z-score)” value with JCPyV [1] was “hits”. The “Concentration with % Viability ≥ 85%” value with HEK-2C cells (setting [16]) was found to be 20 µM. The “% JCPyV infection (FFU, TAg)” value with JCPyV [2] (setting [13]) is recorded as “significant reduction of JCPyV infection”; in the data set on JCPyV [2] (SVGA cells, MOI = 1 FFU/cell) it was “significant reduction of JCPyV infection”; in the data set on JCPyV [2] (setting [14]), “significantly reduced JCPyV infection”. The “Concentration with % Viability ≥ 80%” value in the data set with HeLa cells stood at 10 µM. In the data set with JCPyV [8], the “JCPyV attachment (JCPyV-647, flow cytometry)” value is reported as “no significant difference in JCPyV attachment”. In data set [9], the “crossing the blood-brain barrier” value was “capable of crossing the blood-brain barrier”. In addition, the “% JCPyV infection (ICW, TAg)” value in the data set with JCPyV [3] (HEK-2C cells) and in the data set with JCPyV [3] (SVGA cells) was “significant reduction in JCPyV infection” each time. The “% BKPyV infection (FFU)” value in the data set on BKPyV is on record as “significantly reduced”. Besides, the “% VP1+ nuclei after transfection of JCPyV infectious clone” value with JCPyV [10] is given as “modest reduction in JCPyV VP1+ cells”. The “% reovirus infection (FFU)” value with reovirus [11] is listed as “not impacted”. Moreover, in the data set with SV40 [4], the “% SV40 infection (FFU, VP1)” value was “significantly reduced”.

For `COc1ccc2cc1Oc1ccc(cc1)C[C@H]1c3cc(c(OC)cc3CCN1C)Oc1c(OC)c(OC)cc3c1[C@H](C2)N(C)CC3` [Tetrandrine], the “% pERK expression (ICW)” value is listed as “reduction in pERK levels” in the data set with pERK (HEK-2C cells) and “dramatic increase in pERK” in the data set with pERK (SVGA cells). Further, the “Concentration with % Viability ≥ 100%” value in the data set with SVGA cells (human, 48 h) worked out at 10 µM. In addition, the “Concentration with % Viability < 80%” value in the data set on HEK-2C cells (human, 48 h) stood at 10 µM. Moreover, in the data set on HEK-2C cells (human, 48 h), the “Concentration with % Viability ≥ 90%” value stood at 7 µM. For the same molecule, in the data set on HEK-2C cells (human, 48 h), the “Concentration with % Viability ≥ 95%” value amounted to 1 µM. Besides, the “% JCPyV infection (FFU, TAg)” value was “significantly impaired” with JCPyV [2] (setting [13]) and “not impacted” in the data set with JCPyV [2] (SVGA cells, MOI = 1 FFU/cell). Also, the SV40 infection result with SV40 [12] is listed as “drastically reduced”. Also, the MCPyV infection result in the data set with MCPyV is “drastically reduced”. Also, the “% JCPyV infection (ICW, TAg)” value in the data set on JCPyV [3] (HEK-2C cells) was “significant reduction in infection”; in the data set on JCPyV [3] (SVGA cells), “slight, but not statistically significant, increase”. Also, in the data set with SV40 [4], the “% SV40 infection (FFU, VP1)” value is listed as “potently inhibited”.

On to `COc1ccc(CCN(C)CCCC(C#N)(c2ccc(OC)c(OC)c2)C(C)C)cc1OC` (stereo not drawn) [Verapamil], for which the SV40 infection entry in the data set with SV40 [12] is “reduces”. The MCPyV infection result in the data set with MCPyV is “reduces”.

`NCCCCCCNS(=O)(=O)c1cccc2c(Cl)cccc12` [W-7]: the “% SARS-CoV-2 infection (FFU, NP)” value with SARS-CoV-2 [6] is listed as “dramatically impaired SARS-CoV-2 infection”. Also, the “% JCPyV infection (FFU, TAg)” value in the data set on JCPyV [2] (setting [13]) is recorded as “significant reduction of JCPyV infection”; in the data set with JCPyV [2] (SVGA cells, MOI = 1 FFU/cell) it was “significant reduction of JCPyV infection”. Also, the “% JCPyV infection (ICW, TAg)” value with JCPyV [3] (HEK-2C cells) and with JCPyV [3] (SVGA cells) was “decreased JCPyV infection” each time. In addition, the “% BKPyV infection (FFU)” value in the data set with BKPyV is “significantly reduced”. Moreover, the “% SV40 infection (FFU, VP1)” value in the data set on SV40 [4] is on record as “significantly reduced”.

In the case of `O=C1CN(/N=C/c2ccc(-c3ccc([N+](=O)[O-])cc3)o2)C(O)=N1` [dantrolene sodium], the “JCPyV infection in NCC drug screen (hit by normalized z-score)” value in the data set with JCPyV [1] is listed as “hits”. Further, in the data set on JCPyV [3], the “JCPyV infection (ICW validation of screen hits)” value was “did not significantly reduce infection”.

As to `Fc1ccc(C(c2ccc(F)cc2)N2CCN(C/C=C/c3ccccc3)CC2)cc1` [flunarizine, Flunarizine], the MCPyV infection entry with MCPyV is recorded as “blocks infection”. Moreover, the “% JCPyV infection (ICW, TAg)” value in the data set with JCPyV [3] (HEK-2C cells) and with JCPyV [3] (SVGA cells) was “No significant change in infection” in each case.

On to `CCOC(=O)C1=C(C)NC(C)=C(C(=O)OC)C1c1cccc([N+](=O)[O-])c1` (stereo not drawn) [nitrendipine, Nitrendipine], for which, in the data set on JCPyV [2] (SVGA cells, MOI = 1 FFU/cell), the “% JCPyV infection (FFU, TAg)” value was “did not significantly reduce JCPyV infection”.

For the molecule `CC1(C)O[C@@H]2[C@@H](CO[C@@]3(COS(N)(=O)=O)OC(C)(C)O[C@@H]23)O1` [topiramate], in the data set on JCPyV [1], the “JCPyV infection in NCC drug screen (hit by normalized z-score)” value was “hits”. The “JCPyV infection (ICW validation of screen hits)” value in the data set with JCPyV [3] was “did not significantly reduce infection”.

These data come from article PMC10922812 (Antiviral research, 2024).
